# PvdQ inh: P. aeruginosa PvdQ acylase inhibition | purified PvdQ acylase, fluorescence plate reader | inhibition, % at 10 µM | actives 0.063% (n = 340,000) | AID 488965; in the data active = inhibition above about 30%, passing the limit was not always enough; inconclusive = no clear call, values can overlap the other calls;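 note: 0% = vehicle neutral wells and 100% = reference inhibitor wells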
# Glyco luc inh: N-linked glycosylation inhibition | D54 ERlucT glycosylation luciferase reporter, 24 h; percent of 100 nM tunicamycin response | reporter increase, % at 12.5 µM | actives 0.23% (n = 360,000) | AID 588692;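 active = mean luciferase reporter signal, scaled so untreated is 0 and the glycosylation-blocking control 100, at or above a set limit in every replicate; inconclusive = mean reaches the limit but not every replicate does; inactive = mean below the limit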;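 note: luciferase carries N-glycosylation sites so blocking glycosylation raises the light; 0% = median of neutral control wells and 100% = median of 100 nM tunicamycin wells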
# T cruzi repl: T. cruzi replication inhibition. T. cruzi beta-gal in NIH3T3, luminescence, 90 h. inhibition, % (concentration not given with the values). actives 1.4% (n = 300,000). AID 1885;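 active = mean inhibition across valid replicates above about 55%, limit read from the data; inconclusive = mean below that limit but half or more replicates reach it; inactive = mean below it, under half of replicates reach it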;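 note: signal also drops with host cell toxicity which is not excluded here; 0% = plate median of DMSO wells and 100% = zero luminescence signal; higher percent means less beta-gal luminescence so fewer parasites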
#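 Read-out: Parasite load inhibition, % | Test system: Mouse NIH/3T3 fibroblasts infected with β-gal-expressing T. cruzi Tulahuen C4 | Amount: 5,000 cells/well | Medium: DMEM, 2% fetal bovine serum | Signal: GalScreen β-gal luminescence, detergent lysis, 60 min | Timing: 3 h attach, ≥90 h co-culture | Also added: Tulahuen C4 trypomastigotes, 5000/well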
# HSF1 activator: increases HSF-1 driven luciferase reporter signal | NIH3T3-HGL HSF-1 luciferase reporter, MG132, 8 h; 100% = twice DMSO control signal | actives 1.7% (n = 300,000) | activation, % at 9 µM;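 active = mean replicate activation of at least 50% with a set share of replicates each reaching 50%; inconclusive = only one of those two conditions met; inactive = mean below 50% and too few replicates reaching it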;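 note: 0% = median of the neutral control wells and 100% = twice that signal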
# PfHsp90 set2: growth inhibition of yeast expressing Plasmodium Hsp90. S. cerevisiae expressing PfHsp90, BacTiter-Glo ATP, 48 h; yeast lacking PDR1 and PDR3 efflux regulators. inhibition, % at 9.4 µM. actives 0.32% (n = 310,000);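 active = every replicate shows inhibition above about 80%, whatever the replicate mean, limit read from the data; inconclusive = mean inhibition reaches the set limit but some replicate falls short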;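 note: 0% = DMSO neutral controls and 100% = 20 µM radicicol positive controls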
# CaV13 FRET inh: Primary screen for inhibitors of IQ motif and Ca2+-dependent inactivation inhibitor domain binding in CACNA1D, Förster resonance energy transfer in living cells, …; HEK cells, CFP/YFP FRET ICDI-IQ, plate reader, 10 min; percent FRET-ratio fall versus neutral wells; inhibition, % at 12.3 µM; actives 0.098% (n = 340,000); AID 743397;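 active = mean replicate inhibition of at least 30% and at least 1% of replicates passing that level; inconclusive = only one of the two criteria is met; inactive = neither criterion is met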;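 note: 0% = median of the neutral control wells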
# * marks the source's active call; other numbers are inactive results; ? = inconclusive; · = not tested or not shown. In the library only some 3% were active in any assay of this set; here they are far more common.
SMILES,PvdQ inh,Glyco luc inh,T cruzi repl,HSF1 activator,PfHsp90 set2,CaV13 FRET inh
CC(C)(C)C(=O)Nc1ccccc1C(=O)NCc1cccnc1,14,2,14,-7,-10,-13
O=C(Nc1ccccc1C(=O)NCC1CC1)c1cccs1,·,·,·,·,·,-5
CCn1c(/C=C\c2ccccc2C)nc2ccccc2c1=O,-9,0,15,33,-16,-4
COc1ccc(C(C)(C)C)cc1NC(=O)Nc1ccc2c(c1)OCO2,-7,-9,32,-39,86*,-3
c1ccc(C[C@H]2COc3c4ccccc4nn32)cc1,·,·,·,·,·,-6
O=C(N/N=C/c1cc2c(cc1Br)OCO2)c1c[nH]c2ccccc12,-2,2,62*,33,14,-6
Cc1ccc(S(=O)(=O)N2CCCc3nc(-c4ccccc4)ccc32)cc1,·,·,·,·,·,-10
COc1cccc(C=O)c1OCCCOc1cccc2cccnc12,-14,6,-4,53*,-32,11
O=C1S/C(=C\c2ccc(N3CCOCC3)o2)C(=O)N1c1ccccc1,-8,-1,-25,32,-127,-5
O=C(NCCC1=CCCCC1)C1CCC(CNc2nc(=S)[nH]c3ccccc23)CC1 (stereo not given),-7,58*,-13,11,-4,1
O=C1CC(N(Cc2ccc3c(c2)OCO3)C(=O)Nc2ccc(F)cc2)C(=O)N1c1ccccc1 (stereo not given),-12,1,-3,57*,-13,-6
CC(=O)c1cccc(NC(=S)NC(=O)c2cccc(C)c2)c1,2,-3,13,64*,-3,-6
COc1ccc2[nH]c3c(C)c4ccncc4c(C)c3c2c1,-17,-1,58*,?,12,·
O=C(O)COn1c(-c2ccc(Cl)cc2)nc2ccc(Cl)cc21,-2,2,-12,92*,8,-5
C[C@H](NC(=O)c1nc[nH]c1C(=O)N[C@@H](Cc1ccccc1)C(=O)OCc1ccccc1)C(=O)OCc1ccccc1,-6,4,-3,33,·,15
O=Cc1s/c(=N\S(=O)(=O)c2ccccc2)n(CCCCl)c1Cl,-10,-12,81*,60*,26,-6
CC(=O)c1cccc(N=Cc2c(O)c3ccccc3oc2=O)c1,-20,0,-10,106*,-19,1
CC(C)CC1O[C@@H](C)[C@@H]2CN3CCc4c([nH]c5ccccc45)[C@@H]3C[C@@H]2N1C (stereo not given in full),·,·,·,·,·,-4
COc1cc(-c2nc3ccccn3c2NCc2ccccc2)ccc1SC1CCCCC1,-12,-9,61*,17,8,·
CC1SCC(NC(=O)c2cccc(Cl)c2)CS1 (stereo not given),?,-1,-2,3,0,-5
Cc1cc(S(=O)(=O)NCC2CC2)c(Cl)cc1Cl,107*,-1,5,1,-14,-17
CCCCNC(=O)C[C@H]1C[C@@]2(C(=O)OC)C(=C[C@H](C(C)C)O[C@@H]2C2CC2)N(Cc2ccccc2)C1=O,·,·,·,·,·,-8
Cc1ccc2c(COC(=O)c3n[nH]c4ccccc34)cc(=O)oc2c1,-11,-6,5,76*,-13,-3
CC(=O)Nc1ccc(S(=O)(=O)NC2CC3CCC2C3)cc1 (stereo not given),2,-1,10,3,2,-2
CCOC(=O)C1=C(C)NC(=O)NC1/C=C/c1ccccc1OC (stereo not given),6,2,-11,23,17,-2
SMILES,PvdQ inh,Glyco luc inh,T cruzi repl,HSF1 activator,PfHsp90 set2,CaV13 FRET inh
Cc1nc2ccc(NC(=O)c3ccc([N+](=O)[O-])cc3[N+](=O)[O-])cc2s1,-13,5,79*,-3,-13,0
O=C(CCC1CCCN(Cc2ccc3c(c2)OCCO3)C1)NCc1ccc(F)c(F)c1 (stereo not given),1,-3,62*,-4,·,-5
O=C1NC[C@@H](CCCCN2C[C@H](Cc3ccccc3)N(CCc3ccc(O)cc3)C(=O)C2=O)N(CCc2ccccc2)C1=O,·,·,·,·,·,-5
Nc1cnn(Cc2ccc(F)cc2)c1,0,0,1,56*,3,4
O=C(/C=C/c1ccc(OCCCF)cc1)N1CCN(Cc2ccccc2)CC1,1,-3,14,61*,14,-4
CCCOc1ccc(OCCSc2nnc(N)s2)cc1,-5,0,20,125*,-20,·
O=C(COC(=O)Cc1c(Cl)cccc1Cl)NCc1ccccc1,·,-2,·,·,·,-6
COc1cccc(N=c2oc3ccc(OC)cc3cc2-c2nc3ccccc3[nH]2)c1,-10,-4,15,54*,63,-9
C#CCNC(=O)C[C@@H]1C[C@@]2(C(=O)OCC)CCC=C2N(Cc2ccc(Cl)cc2Cl)C1=O,·,·,·,·,·,-2
O=C(N/N=C/c1ccc2c(c1)OCO2)c1ccccn1,-4,-18,-2,23,·,-9
Cc1cc(O)c(C(C)C)cc1C1(c2cc(C(C)C)c(O)cc2C)OC(=O)c2ccccc21,-11,-4,77*,-5,4,-4
NC(=S)NN=C(Cc1ccccc1)Cc1ccccc1,-11,0,60*,-15,15,-3
CCOC(=O)C1(Cc2ccccc2)CCN(Cc2cnc(N3CCOCC3)s2)CC1,-10,2,59*,-4,-10,-4
COc1ccccc1CNC(=O)C1CCCN(c2cnccn2)C1 (stereo not given),-1,0,-4,-21,-16,-15
CCOC(=O)C1(CCOc2ccccc2)CCN(Cc2cccc3c2OCO3)CC1,-6,-3,65*,1,8,-5
CCOc1ccc(/C=N/NC(=O)C(C)N(c2ccc(OC)cc2)S(C)(=O)=O)cc1 (stereo not given),-5,1,-1,64*,-5,-9
COCCOC1CCN(C(=O)c2cc(COc3ccc(-n4cncn4)cc3)on2)CC1,-7,3,-4,-12,0,-6
COc1ccc(-c2cc(C3CCN(c4ccc(C(C)=O)cc4[N+](=O)[O-])CC3)[nH]n2)cc1,-6,-10,63*,-31,-180,-6
COc1ccc(/C=C(\C#N)C(=O)Nc2ccccn2)cc1,-16,1,-9,75*,-10,-2
COc1cccc(CNc2ccccn2)c1O,-8,1,3,37,4,-5
CN1CCN(c2ccc(C(=O)c3ccccc3)cc2[N+](=O)[O-])CC1,-6,-3,56*,-8,6,-5
C[C@H](CO)N1C[C@H](C)[C@@H](CN(C)C(=O)Nc2ccccc2)OCc2cn(nn2)CCCC1=O,·,·,·,·,·,-6
Fc1ccc(Sc2nc(-c3ccccc3)nnc2C(F)(F)F)cc1,-10,2,32,66*,0,18

# Screening data deposited in PubChem by Broad Institute.
